This passage reports AC50 and activity change, negative = inhibition results from PubChem BioAssay AID588825 (Broad Institute, 2011).

The AC50 is the concentration at which the activity in the assay is half-maximal.

The source made the active and inactive calls.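 Rule for the calls: active = signal drop whose fitted AC50 is at most twice the top valid dose for that sample; inconclusive = flat fit with a moderate drop, or a poor fit; inactive = the rest.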

For one assay, the system named is CHO ldlA7 parental cells, DiI-HDL uptake fluorescence, 3 h. Put plainly: DiI-HDL uptake in parental ldlA7 CHO cells, dose response, counter-screen for SR-BI HDL uptake inhibitor project, cell-based, fluorescence, dry powder (AID 588825).
Details: not given
Put shortly: (§1)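 Assay system: parental CHO ldlA7 cells lacking LDL receptor, no mSR-BI overexpression; Probe or stimulus: DiI-labelled HDL at 10 µg/mL final; Times: 3 h exposure at 37 °C; Detection: bottom-read fluorescence after two PBS washes, excitation 550 nm, emission 595 nm.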
In general terms: Counterscreens check selectivity or assay interference.
`CCCCCCC1CCC/C1=N\NC(N)=S` (configuration not stated): the AC50 was > 70 µM (inactive).

Test system in another assay: not listed separately
Described as above. Conditions: CHO ldlA7 parental cells, DiI-HDL uptake fluorescence, 3 h; at 30 µM (top of the series). Put shortly: as §1
Consider `C[C@@H]1CN([C@@H](C)CO)C(=O)Cc2cc(NC(=O)Nc3ccc(C(F)(F)F)cc3)ccc2O[C@@H]1CN(C)S(=O)(=O)c1ccc(Cl)cc1`, for which the activity change, negative = inhibition was 19.1% (inactive).

Still in this assay, the particulars now being: CHO ldlA7 parental cells, DiI-HDL uptake fluorescence, 3 h; at 35 µM (top of the series).
Consider `CCC(=O)N1CC(C)(C)c2cc(-c3csc(NC(=O)c4cc(OC)cc(OC)c4)n3)ccc21`, for which the activity change, negative = inhibition is -2.41% (inactive).
For the compound `COCC(=O)N1CCc2cc(-c3csc(NC(=O)c4cc(OC)cc(OC)c4)n3)ccc21`, the activity change, negative = inhibition was 1.62% (inactive).
On to `CCNC(=O)N1CCc2cc(-c3csc(NC(=O)c4cc(OC)cc(OC)c4)n3)ccc21`, for which the activity change, negative = inhibition was -0.713% (inactive).
In the case of `CC(=O)N1CCc2cc(-c3nc(NC(=O)c4cccc(OC(F)(F)F)c4)sc3C)ccc21`, the activity change, negative = inhibition was 0.208% (inactive).
Regarding `C[C@H](C(=O)NC1CCCC1)N(C(=O)Cn1nnc(-c2ccc3c(c2)OCO3)n1)C1CCCCC1`, the activity change, negative = inhibition was 0.283% (inactive).
For `Cc1ccc2oc(-c3cccc(NC(=O)c4cc(-n5cnnc5)ccc4Cl)c3)nc2c1`, the activity change, negative = inhibition was -1.07% (inactive).
In the case of `COc1cc(OC)cc(C(=O)Nc2nc(-c3ccc4c(c3)CCN4C(=O)OC(C)(C)C)cs2)c1`, the activity change, negative = inhibition was 1.78% (inactive).
As for `COc1c(NC(=O)C(=O)c2ccc(OCCN3CCOCC3)c3ccccc23)cc(C(C)(C)C)cc1NS(C)(=O)=O`, the activity change, negative = inhibition is 8% (inactive).
On to `C[C@@H]1CN([C@H](C)CO)C(=O)c2cc(NC(=O)Cc3cn(C)c4ccccc34)ccc2O[C@H]1CN(C)S(=O)(=O)c1ccc(Cl)cc1`, for which the activity change, negative = inhibition was 5.56% (inactive).
For `CC(C)(Sc1cc(C(C)(C)C)c(O)c(C(C)(C)C)c1)Sc1cc(C(C)(C)C)c(O)c(C(C)(C)C)c1`, the activity change, negative = inhibition is -1.71% (inactive).
Same read-out and setting: for `COc1ccc(-c2cc(CC(=O)N(C3CCCCC3)C(C)C(=O)NC3CCCC3)no2)cc1OC` (configuration not stated) the value was 3.44% (inactive); for `CCC(=O)N1CCc2cc(-c3csc(NC(=O)c4ccc(F)c(OC)c4)n3)ccc21`, 7.73% (inactive); for `CCC(=O)N1CCc2cc(-c3csc(NC(=O)c4cccc(OC)c4)n3)ccc21`, 14.2% (inactive).
In the case of `COc1cc(OC)cc(C(=O)Nc2nc(-c3ccc4c(c3)CCN4C(=O)CN(C)C)cs2)c1`, the activity change, negative = inhibition was 3.12% (inactive).
`CC1CCC/C=C/C2CC(O)CC2C(O)/C=C\C(=O)O1` (configuration not stated): the activity change, negative = inhibition was -6.83% (inactive).
